For 3 compounds, IC50 and EC50 results are on record in publication PMC6583781 (Journal of medicinal chemistry, 2019).

Each structure is given as a SMILES string.

Experiment [1] has as its target APE1 (Homo sapiens, UniProt P27695). The experiment can be described thus: APE1 endonuclease. The class given is biochemical. The method, boiled down:
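Purified full-length APE1 (0.25-1.25 nM) added to 50 nM duplex substrate (6-FAM strand with tetrahydrofuran AP-site mimic annealed to a quencher strand) in 50 mM Tris, 1 mM MgCl2, 50 mM NaCl, pH 7.5. Compounds in triplicate, 10-point 1:2 dilutions from 100 μM. Fluorescence read kinetically at five 1-min intervals immediately; reaction rate compared with DMSO vehicle.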

The test system of experiment [2] is Pa02c cells. The experiment can be described thus: Cell cytotoxicity assay. The note with it: Homo sapiens, 48 h, read-out: PaO2c EC50. The class given is cell-based. The method in brief:
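Low-passage patient-derived pancreatic Pa02c cells, kept in DMEM with 10% FBS. Plated at 2000 cells/well in poly-D-lysine-treated plates and grown overnight at 37 °C, 5% CO2. Test compound in 5% FBS DMEM, 5-point 1:2 serial dilution from 100 µM, with DMSO vehicle and drug-background wells, for 48 h. Medium then refreshed and Alamar Blue added (10% final) for 4 h. Fluorescence read, background-subtracted, normalized to media alone.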

Sequence of APE1 (P27695 whole entry): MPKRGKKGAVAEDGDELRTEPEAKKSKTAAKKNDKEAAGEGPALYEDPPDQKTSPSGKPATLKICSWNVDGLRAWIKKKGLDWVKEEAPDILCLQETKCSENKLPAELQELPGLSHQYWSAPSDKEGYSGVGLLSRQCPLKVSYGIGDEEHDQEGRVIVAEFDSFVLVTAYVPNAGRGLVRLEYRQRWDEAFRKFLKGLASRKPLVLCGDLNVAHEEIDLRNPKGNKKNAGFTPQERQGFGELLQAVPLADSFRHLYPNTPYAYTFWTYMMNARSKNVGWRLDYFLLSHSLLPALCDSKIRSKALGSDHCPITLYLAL

Regarding `Cc1ccc(S(=O)(=O)n2cccc2[C@@H]2NC(=O)[C@H](Cc3c[nH]c4ccccc34)NC(=O)CCNC(=O)C/C=C/[C@@H]2C)cc1` [Compound 19, (3S,13S,14R,E)-3-((1H-Indol-3-yl)methyl)-13-methyl-14-(1-tosyl-1H-pyrrol-2-yl)-1,4,8-triazacyclotetradec-11-ene-2,5,9-trione], the IC50 – broadly, the midpoint of a concentration-inhibition curve – in experiment [1] worked out at 16.9 µM.

`Cc1ccc(S(=O)(=O)n2cccc2[C@@H]2NC(=O)[C@H](Cc3c[nH]c4ccccc34)NC(=O)C[C@@H](CCc3ccccc3)NC(=O)C/C=C/[C@@H]2C)cc1` [Compound 21, (3S,7R,13S,14R,E)-3-((1H-Indol-3-yl)methyl)-13-methyl-7-phenethyl-14-(1-tosyl-1H-pyrrol-2-yl)-1,4,8-triazacyclotetradec-11-ene-2,5,9-trione]: the concentration for a half-maximal effect (EC50) (usually the concentration at which the effect is half-maximal) in experiment [2] was above 100 µM.

Consider `Cc1ccc(S(=O)(=O)n2cccc2[C@@H]2NC(=O)[C@H](Cc3c[nH]c4ccccc34)NC(=O)C[C@H](CCc3ccccc3)NC(=O)C/C=C/[C@@H]2C)cc1` [Compound 20, (3S,7S,13S,14R,E)-3-((1H-Indol-3-yl)methyl)-13-methyl-7-phenethyl-14-(1-tosyl-1H-pyrrol-2-yl)-1,4,8-triazacyclotetradec-11-ene-2,5,9-trione], for which the EC50 in experiment [2] was above 100 µM.
